Source: ChEMBL document CHEMBL1129691, “Synthesis and structure-DNA binding relationship analysis of DNA triple-helix specific intercalators” (J Med Chem, 1996)

Key:
[1] = system: Nucleic Acid; test: Temperature (delta Tm) for DNA triplex to duplex and single stranded transitions [Poly(dT.dA.dT) to Poly(dA.dT) and Poly(dT)]; type: nucleic-acid assay
Method in brief: (§1)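 Thermal melting in PIPES buffer (0.01 M PIPES, 0.001 M EDTA, 0.2 M NaCl, pH 7.0). Duplex poly(dA·dT) and triplex poly(dT·dA·dT) are formed by adding DNA stock to buffer. Compound is added at a molar ratio of 0.3 per nucleic acid base (saturating). ΔTm = Tm(complex) − Tm(free DNA), estimated error ±0.5 °C.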

[2] = system: Nucleic Acid; test: Temperature (delta Tm) for DNA duplex denaturation evaluated by thermal melting; type: nucleic-acid assay; method in brief: as §1
[3] = PKa value of the N in quinoline ring is determined in 1-cm UV cell titreated with HCl or NaOH; type: physicochemical; conditions: buffer
Method in brief: (§2)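 UV-monitored pH titration with HCl or NaOH. Sample is dihydrobromide salt or free base (0.01 mM) in nanopure water with NaCl (4 mM) and EDTA (0.1 mM). UV-vis spectra (220-450 nm) recorded after each addition. pH range spans at least 2 units either side of pKa, at least two points per pH unit. Absorbance at the wavelength of greatest change is normalized and plotted against pH.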

[4] = PKa value of the side chain terminal amino is determined in 1-cm UV cell titreated with HCl or NaOH; type: physicochemical; conditions: buffer; method in brief: as §2

Structure (SMILES)	ΔTm [1] [°C]	ΔTm [2] [°C]	pKa [3]	pKa [4]
CN(C)CCN(C)c1cc(-c2cccs2)nc2ccccc12	3	0		
CN(C)CCNc1cc(-c2cccc3ccccc23)nc2ccccc12	1.9	0.1		
CN1CCN(c2cc(-c3ccccc3)nc3ccccc23)CC1	3.2	0		
CN(C)CCNc1cc(-c2ccccc2)nc2ccccc12	11.9	0.3		
CN1CCN(c2cc(-c3ccc4ccccc4c3)nc3ccccc23)CC1	19.1	0.4	5.6	> 8
CN(C)CCNc1cc(-c2ccc3ccccc3c2)nc2ccccc12	35.6	5.5	7.1	> 8
CNCCN(C)c1cc(-c2ccc3c(c2)Nc2ccccc2S3)nc2ccccc12	20.8	1.5		
Cc1ccc2cc(-c3cc(N4CCN(C)CC4)c4ccccc4n3)ccc2c1	15.5	0.4		
CN(C)CCNc1cc(-c2cccs2)nc2ccccc12	9.4	0.7		
CNCCN(C)c1cc(-c2ccc3ccccc3c2)nc2ccccc12	24.1	0.2	6.2	> 8
Cc1ccc2cc(-c3cc(NCCN(C)C)c4ccccc4n3)ccc2c1	32.9	2.2		

Continued, values first:

ΔTm [1] [°C]	ΔTm [2] [°C]	pKa [3]	pKa [4]	Structure (SMILES)
18.6	0.3			CN1CCN(c2cc(-c3ccc4c(ccc5ccccc54)c3)nc3ccccc23)CC1
19	0.4			Cc1ccc2cc(-c3cc(N(C)CCN(C)C)c4ccccc4n3)ccc2c1
2.1	0			CN(C)CCN(C)C(=O)c1cc(-c2ccc3ccccc3c2)nc2ccccc12
18.6	0.2	4.4	> 8	CN(C)CCSc1cc(-c2ccc3ccccc3c2)nc2ccccc12
35.3	5.2			CN(C)CCNc1cc(-c2ccc3c(ccc4ccccc43)c2)nc2ccccc12
23	0.5			CNCCN(C)c1cc(-c2ccc3cc(C)ccc3c2)nc2ccccc12
33.1	2.4			CN(C)CCNc1cc(-c2ccc3c(c2)Nc2ccccc2S3)nc2ccccc12
